High-throughput results from PubChem BioAssay.
Sampled rows, rich in hits. Any-hit rate of the full collection: about 9.6%.
PMI act hi M6P = increases human PMI activity with near-saturating mannose 6-phosphate. P34949. coupled PMI enzyme assay, resazurin fluorescence, 20 min; stronger effect = higher value; 1 = untreated enzyme, 0 = substrate-free blank. activation factor at 20 µM. 190,000 tested, 0.34% active. AID 1216;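 active = activation factor of 2 or more at 20 µM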
Target sequence (P34949 whole entry, looked up): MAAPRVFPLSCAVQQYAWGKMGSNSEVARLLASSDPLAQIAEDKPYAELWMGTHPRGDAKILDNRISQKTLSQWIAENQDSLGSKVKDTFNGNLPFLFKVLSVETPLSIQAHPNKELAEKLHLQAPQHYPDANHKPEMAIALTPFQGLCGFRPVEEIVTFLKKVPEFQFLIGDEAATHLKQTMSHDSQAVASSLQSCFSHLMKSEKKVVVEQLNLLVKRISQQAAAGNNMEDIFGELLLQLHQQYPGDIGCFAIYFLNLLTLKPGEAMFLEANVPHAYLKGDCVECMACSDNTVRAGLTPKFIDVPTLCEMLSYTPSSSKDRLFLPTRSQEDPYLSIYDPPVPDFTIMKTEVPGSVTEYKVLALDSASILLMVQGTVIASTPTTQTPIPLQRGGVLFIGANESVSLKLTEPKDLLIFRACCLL
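Test system: human phosphomannose isomerase with PGI, G6PDH, diaphorase coupling enzymes / Doses: 20 µM compound, 1% DMSO / Times: enzyme reaction with compound 20 min at room temperature / Measured by: Diaphorase-driven resazurin-to-resorufin fluorescence, excitation 544, emission 590 nm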
PMI activator = increases human mannose-6-phosphate isomerase activity; purified human PMI, coupled resazurin fluorescence, 20 min; stronger effect = higher value; 1 = vehicle control, 0 substrate-free wells; activation factor at 20 µM; 190,000 tested, 0.005% active;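 active = activation factor of 2 or more at 20 µM, relative to plate controls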
L major viab = Leishmania major promastigote growth inhibition; Leishmania major promastigotes, resazurin fluorescence viability; inhibition, % at 10 µM; 200,000 tested, 9% active; in the data active = inhibition above about 50%;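 also: promastigotes grown with compound for 44 hours at 28 °C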
HCT116 bCat-KO = beta-catenin-lacking colon tumor cell growth suppression. HCT116 beta-catenin knockout viability, CellTiter-Glo, 60 h; stronger effect = lower value. viability, % at 10 µM. 140,000 tested, 1.5% active. AID 818;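 active = viability at or under a set limit, the compound median less 4 SD, cut at about 6% in these data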;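 also: 0% = Hyamine 1622 control at 20 µM and 100% = untreated cell control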
PTEN del growth = PTEN-deleted cell growth suppression; HCT116 PTEN-null viability, CellTiter-Glo, 60 h; stronger effect = lower value; viability, % at 10 µM; 140,000 tested, 1.2% active; AID 827;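 active = viability at or below a set limit, 4 SD under the median of all tested compounds, cut at about 3.7% in these data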;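 also: PTEN knockout HCT116 line with beta catenin targeted HCT116 as companion control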
* hit, by the source's call; x = not tested or not shown.

SMILES | PMI act hi M6P | PMI activator | L major viab | HCT116 bCat-KO | PTEN del growth
O=C(CCN1C(=O)c2ccccc2C1=O)Nn1cnnc1 | 1 | 1 | -10 | 97 | 93
COC(CN(C(=O)CCl)C(C(=O)NC1CCCCC1)c1ccc(Cl)cc1)OC (configuration not stated) | 1.2 | 1.1 | 81* | 67 | 68
Cc1cc(C)cc(-n2c(SCC(=O)Nc3cccc(S(=O)(=O)NC4=NCCCCC4)c3)nc3ccccc3c2=O)c1 | 1 | 1 | -3 | 84 | 89
CC(=O)[C@H]1[C@@H]2C(=O)N(c3cccc(Cl)c3)C(=O)[C@@H]2[C@H]2c3ccccc3C=CN21 | 1.4 | 1.6 | -3 | 90 | 91
Cc1ccc(OCC(=O)Nc2ccc3c(c2)OCO3)cc1C | 0.9 | 0.9 | -7 | x | x
COc1cc(-c2nc(-c3ccccc3)c(-c3cccs3)[nH]2)cc(OC)c1OC | 0.9 | 0.9 | 90* | 60 | 43
CC(=O)O[C@H]1C[C@@]2(C)[C@@H](C[C@@H](O)[C@H]3[C@@]4(C)CC[C@@H](O)[C@@H](C)C4CC[C@@]32C)/C1=C(\CCC=C(C)C)C(=O)O (some centres not stated) | 1.1 | 1 | 49 | 98 | 92
COc1ccc(C(C)(C)C)cc1NC(=O)Nc1ccc2c(c1)OCO2 | 0.8 | 0.8 | 100* | 47 | 45
COC(=O)/C(C#N)=C/c1c(Oc2cc(C)cc(C)c2)nc2c(C)cccn2c1=O | 1.3 | 1.2 | 97* | 21 | 18
CN1C(=O)C2(c3ccccc31)N(C)CC(c1ccccc1)C21SC(=S)N(Cc2ccco2)C1=O (configuration not stated) | 1 | 0.8 | 99* | 35 | 49
COc1cc(-c2n[nH]c(=S)n2-c2ccc(C)cc2)cc(OC)c1OC | 1 | 0.9 | 2 | x | x
COc1ccc(Cl)cc1N(CC(=O)NC1CC1)S(=O)(=O)c1ccc(C)c([N+](=O)[O-])c1 | 1 | 1 | -3 | x | x
CC(C)(C)c1ccc(C2(C)NC(=O)N(CC(=O)Nc3ccc4c(c3)OCO4)C2=O)cc1 (configuration not stated) | 0.9 | 0.9 | 77* | 53 | 62
N#CCCn1nc(-c2ccc(Br)cc2)cc1Nc1ccccc1NC(=O)C(F)(F)F | 1 | 1 | 69* | 59 | 55
Cc1ccc(-n2c(SCC(N)=O)nnc2-c2ccccn2)cc1C | 1 | 1 | -5 | 99 | 107
Cc1ccc(C(C(=O)NC2CCCC2)N(Cc2cccnc2)C(=O)c2snc(C(N)=O)c2N)o1 (configuration not stated) | 1.1 | 1 | -3 | 99 | 87
CCOC(=O)c1ccc(NC(=O)CSc2ccc(-c3ccncc3)nn2)cc1 | 1.1 | 1.1 | 75* | x | x
CCOC(=O)C1CCCN(c2ncnc3c2[nH]c2cccc(OC)c23)C1 (configuration not stated) | 1 | 0.9 | 76* | 98 | 96
CCN1CCN(c2nc(-c3ccccc3)nc3ccccc23)CC1 | 1 | 1 | 16 | 74 | 81
Cc1ccc2nc(NC(=O)Cn3cc4c(n3)CCCCC4)sc2c1 | 1 | 0.8 | -5 | 89 | 85
COc1ccc(Cl)cc1S(=O)(=O)N1CCN(C)CC1 | 1 | 1 | -6 | 99 | 99
O=c1[nH]c(CN2CCN(S(=O)(=O)c3ccccc3C(F)(F)F)CC2)nc2sc3c(c12)CCCC3 | 1 | 0.9 | 44 | 89 | 91
CCOC(=O)c1sc2nc(CN3CCCCC3)nc(Cl)c2c1C | 1 | 1 | 5 | x | x
Cn1c(N)c(C(=O)COC(=O)c2ccc(S(=O)(=O)N3CCCCC3)cc2)c(=O)n(C)c1=O | 1 | 1.2 | -8 | x | x
COc1ccc(C2=Nn3c(nnc3-c3ccc(OC)cc3)SC2)cc1 | 1 | 0.9 | 61* | 16 | 14
SMILES | PMI act hi M6P | PMI activator | L major viab | HCT116 bCat-KO | PTEN del growth
CN(C)CCNS(=O)(=O)c1ccc(N2CCN(c3ccc(F)cc3)CC2)c([N+](=O)[O-])c1 | 0.9 | 0.8 | 98* | 51 | 69
O=C1CSCN1c1ccc(Cl)cc1 | 1 | 0.9 | -6 | x | x
COc1ccccc1NS(=O)(=O)c1cc(N/C(=N\S(=O)(=O)c2ccccc2)c2ccc(F)cc2)ccc1Cl | 0.9 | 0.9 | 99* | 66 | 65
COc1ccc(CCNC(=O)COC(=O)c2ccc(N3CCCC3=O)cc2)cc1 | 1.1 | 1.1 | -1 | x | x
COc1ccc(NC(=S)N(CCc2c(C)[nH]c3ccc(C)cc23)Cc2ccco2)cc1 | 0.8 | 0.9 | 31 | 57 | 61
CCOCCOc1nc(C)cc(C)c1S(=O)(=O)c1ccccc1C | 1.1 | 1.1 | 11 | x | x
CCNc1nc(C23CC4CC(CC(C4)C2)C3)cs1 | 1.1 | 1.2 | 15 | x | x
CCOC(=O)C1CCCN(c2nc(C)nc3c2oc2ccccc23)C1 (configuration not stated) | 1 | 0.9 | 9 | 64 | 48
Oc1ccc(Cl)cc1C=Nc1ccc2c3c(cccc13)CC2 | 0.3 | 0.5 | 84* | 82 | 90
CCOCC(=O)Nc1cc(C(=O)Nc2cc(C)cc(C)c2)ccc1Cl | 1 | 0.9 | -6 | x | x
O=C(/C=C/c1ccc(Cl)cc1Cl)c1nc2ccccc2[nH]1 | 1 | 1.1 | 99* | 16 | 23
O=C(COc1ccccc1F)Nc1nnc(-c2ccncc2)s1 | 1.2 | 1.1 | 13 | 98 | 99
CCCN1CCN(c2ncnc3c2nnn3Cc2ccccc2)CC1 | 1.1 | 1 | 97* | 41 | 29
O=C(COC(=O)CCc1nc2ccccc2s1)NCc1ccco1 | 1.1 | 1.2 | -7 | x | x
CCCC(=O)N1CCN(c2ccc(NC(=O)c3cc4ccccc4o3)cc2Cl)CC1 | 1 | 0.9 | 60* | 105 | 96
CCOC(=O)CN1C(=O)S/C(=C/c2ccc(O)c([N+](=O)[O-])c2)C1=O | 1 | 1.1 | 52* | 94 | 97
Cn1c(SCC(=O)N2c3ccccc3CCc3ccccc32)nnc1-c1cc2ccccc2cc1O | 1 | 0.9 | 98* | 75 | 68
COCCn1cnc2c1c(=O)n(CC(=O)OCC(=O)NCCCc1ccccc1)c(=O)n2Cc1ccccc1 | 0.9 | 1 | 51* | 95 | 98
Fc1ccc(CNC(=S)Nc2ccc(OC(F)F)cc2)cc1 | 0.9 | 1 | 63* | 93 | 86
O=C(COc1ncnc2ccccc12)Nc1ccccc1[N+](=O)[O-] | 1.1 | 1 | -3 | x | x
COc1ccc(/C=C/C(=O)CC(O)(c2ccccc2)C(F)(F)F)cc1 (configuration not stated) | 0.9 | 0.9 | 98* | 45 | 45
Cc1ccc(Nc2nc(N)nc(CN3CCC(C)CC3)n2)c(C)c1 | x | x | 62* | 93 | 86
O=C(COc1ccc2oc(-c3ccco3)cc(=O)c2c1)N1CCCCC1 | 1 | 1 | 3 | x | x
Cc1ccc(NC(=O)Cn2nnc3ccccc3c2=O)cc1C | 0.9 | 1.1 | -11 | x | x
Cc1cccc(CN2CCc3c(OCC(=O)N4CCCc5ccccc54)cccc3C2=O)c1 | 0.8 | 0.8 | 28 | 99 | 96
